Calls of active or inactive are those of the source. The calls are words filed in the database; no cut-off is given here.
Key:
MGC-803 [1] = experiment: Induction of cell cycle arrest in human MGC-803 cells assessed as increase in G2/M phase accumulation incubated for 24 hrs by PI staining based flow cytometry analysis; assay type: functional; conditions: dose 20-60 nM
Procedure, shortened: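 Cells in RPMI-1640/10% FBS at 37 °C, 5% CO2, exposed to 20, 40 and 60 nM for 24 h before flow cytometric cell-cycle distribution analysis.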

SGC-7901 [2] = experiment: Induction of apoptosis in human SGC-7901 cells assessed as early apoptotic cells at 60 nM incubated for 48 hrs by annexin V-FITC and PI staining based flow cytometry analysis (reference value: 1.4 %); assay type: functional
MGC-803 [3] = experiment: Induction of apoptosis in human MGC-803 cells assessed as downregulation of Bcl-xl at 20 to 60 nM incubated for 48 hrs by Western blot analysis; assay type: functional, cell-based; conditions: dose 20-60 nM
Procedure, shortened: (§1)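 Western blot on MGC-803 and SGC-7901 cells given 20, 40 and 60 nM compound or DMSO for 48 h. Denatured lysates were run on SDS-PAGE and transferred to PVDF, then probed with primary and secondary antibodies to detect apoptosis-related proteins.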

SGC-7901 [4] = experiment: Induction of cell cycle arrest in human SGC-7901 cells assessed as downregulation of Cyclin B1 at 20 to 60 nM incubated for 48 hrs by Western blot analysis; assay type: functional, cell-based; conditions: dose 20-60 nM
Procedure, shortened: (§2)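 Cells grown in RPMI-1640 with 10% FBS, penicillin/streptomycin at 37 °C, 5% CO2. Exposure to 20, 40 or 60 nM for 48 h alongside DMSO control. Lysates denatured, resolved by SDS-PAGE, transferred to PVDF, blocked, then probed with primary and secondary antibodies.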

MGC-803 [5] = experiment: Induction of apoptosis in human MGC-803 cells assessed as downregulation of XIAP at 20 to 60 nM incubated for 48 hrs by Western blot analysis; assay type: functional, cell-based; conditions: dose 20-60 nM; procedure, shortened: as §1
MGC-803 [6] = experiment: Induction of apoptosis in human MGC-803 cells assessed as early apoptotic cells at 20 nM incubated for 48 hrs by annexin V-FITC and PI staining based flow cytometry analysis (reference value: 2.9 %); assay type: functional
MGC-803 [7] = experiment: Induction of apoptosis in human MGC-803 cells assessed as early apoptotic cells at 60 nM incubated for 48 hrs by annexin V-FITC and PI staining based flow cytometry analysis (reference value: 2.9 %); assay type: functional
SGC-7901 [8] = experiment: Activation of Hippo signaling pathway in human SGC-7901 cells assessed as decrease in c-MYC expression incubated for 48 hrs by Western blot analysis; assay type: cell-based; conditions: filed as activator, dose 20-60 nM
Procedure, shortened: (§3)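 Western blot on gastric cancer cells exposed to compound or DMSO at 20, 40 and 60 nM for 48 h. Cells were lysed, then the denatured lysates were separated by SDS-PAGE and transferred to PVDF. Membranes were blocked and probed with primary and then secondary antibodies. Hippo pathway proteins were detected.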

GES1 = experiment: Cytotoxicity against human GES1 cells assessed as reduction in cell viability incubated for 48 hrs by MTT assay; assay type: functional, cell-based; conditions: GES1, 48 h
Procedure, shortened: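 MTT assay. 5,000 cells per well in RPMI-1640 with 10% FBS and penicillin/streptomycin at 37 °C, 5% CO2. Compound added 24 h after seeding and left for 48 h. MTT was then added for 4 h at 37 °C, formazan dissolved in DMSO and absorbance read at 490 nm. IC50 calculated from three independent experiments.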

MGC-803 [9] = experiment: Antiproliferative activity against human MGC-803 cells assessed as reduction in cell viability incubated for 48 hrs by MTT assay; assay type: functional, cell-based; conditions: MGC-803, 48 h
Procedure, shortened: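 MTT assay. Compound added 24 h after seeding and left for 48 h. MTT was then added for 4 h at 37 °C, formazan dissolved in DMSO and absorbance read at 490 nm. IC50 calculated from three independent experiments.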

SGC-7901 [10] = experiment: Induction of apoptosis in human SGC-7901 cells assessed as upregulation of FADD at 20 to 60 nM incubated for 48 hrs by Western blot analysis; assay type: functional, cell-based; conditions: dose 20-60 nM; procedure, shortened: as §2
SGC-7901 [11] = experiment: Induction of cell cycle arrest in human SGC-7901 cells assessed as upregulation of Histone-H3 Ser10 at 20 to 60 nM incubated for 48 hrs by Western blot analysis; assay type: functional, cell-based; conditions: dose 20-60 nM; procedure, shortened: as §2
SGC-7901 [12] = experiment: Inhibition of tubulin polymerization in human SGC-7901 cells assessed as decrease in microtubule formation at 20 to 60 nmol/L by DAPI staining based microscopic analysis; assay type: cell-based; conditions: dose 20-60 nmol/L
Procedure, shortened: (§4)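 Cells cultured in RPMI-1640 with 10% FBS at 37 °C, 5% CO2, treated 48 h with 20, 40 and 60 nM; stained for β-tubulin (green) and nuclei (blue) and examined by microscopy.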

SGC-7901 [13] = experiment: Induction of apoptosis in human SGC-7901 cells assessed as late apoptotic cells at 20 nM incubated for 48 hrs by annexin V-FITC and PI staining based flow cytometry analysis (reference value: 2.4 %); assay type: functional
SGC-7901 [14] = experiment: Induction of apoptosis in human SGC-7901 cells assessed as late apoptotic cells at 40 nM incubated for 48 hrs by annexin V-FITC and PI staining based flow cytometry analysis (reference value: 2.4 %); assay type: functional
SGC-7901 [15] = experiment: Activation of Hippo signaling pathway in human SGC-7901 cells assessed as increase in MST1/2 phosphorylation at 20 to 60 nM incubated for 48 hrs by Western blot analysis; assay type: cell-based; conditions: filed as activator, dose 20-60 nM; procedure, shortened: as §3
SGC-7901 [16] = experiment: Induction of apoptosis in human SGC-7901 cells assessed as downregulation of Mcl-1 at 20 to 60 nM incubated for 48 hrs by Western blot analysis; assay type: functional, cell-based; conditions: dose 20-60 nM; procedure, shortened: as §1
MGC-803 [17] = experiment: Induction of cell cycle arrest in human MGC-803 cells assessed as downregulation of CDK1 at 20 to 60 nM incubated for 48 hrs by Western blot analysis; assay type: functional, cell-based; conditions: dose 20-60 nM; procedure, shortened: as §2
SGC-7901 [18] = experiment: Induction of apoptosis in human SGC-7901 cells assessed as upregulation of Bak at 20 to 60 nM incubated for 48 hrs by Western blot analysis; assay type: functional, cell-based; conditions: dose 20-60 nM; procedure, shortened: as §2
MGC-803 [19] = experiment: Activation of Hippo signaling pathway in human […] cells assessed as downregulation of TEAD at 20 to 60 nM incubated for 48 hrs by Western blot analysis; assay type: cell-based; conditions: filed as activator, dose 20-60 nM; procedure, shortened: as §3
MGC-803 [20] = experiment: Induction of apoptosis in human MGC-803 cells assessed as downregulation of c-IAP1 at 20 to 60 nM incubated for 48 hrs by Western blot analysis; assay type: functional, cell-based; conditions: dose 20-60 nM; procedure, shortened: as §1
SGC-7901 [21] = experiment: Induction of apoptosis in human SGC-7901 cells assessed as late apoptotic cells at 60 nM incubated for 48 hrs by annexin V-FITC and PI staining based flow cytometry analysis (reference value: 2.4 %); assay type: functional
MGC-803 [22] = experiment: Inhibition of tubulin polymerization in human MGC-803 cells assessed as increase in multiple nucleus formation at 20 to 60 nmol/L by DAPI staining based microscopic analysis; assay type: cell-based; conditions: dose 20-60 nmol/L; procedure, shortened: as §4
SGC-7901 [23] = experiment: Induction of apoptosis in human SGC-7901 cells assessed as upregulation of Bax at 20 to 60 nM incubated for 48 hrs by Western blot analysis; assay type: functional, cell-based; conditions: dose 20-60 nM; procedure, shortened: as §2
SGC-7901 [24] = experiment: Induction of apoptosis in human SGC-7901 cells assessed as downregulation of c-IAP1 at 20 to 60 nM incubated for 48 hrs by Western blot analysis; assay type: functional, cell-based; conditions: dose 20-60 nM; procedure, shortened: as §1
MGC-803 [25] = experiment: Activation of Hippo signaling pathway in human […] cells assessed as decrease in c-MYC expression incubated for 48 hrs by Western blot analysis; assay type: cell-based; conditions: filed as activator, dose 20-60 nM; procedure, shortened: as §3
MGC-803 [26] = experiment: Inhibition of tubulin polymerization in human MGC-803 cells assessed as decrease in microtubule formation at 20 to 60 nmol/L by DAPI staining based microscopic analysis; assay type: cell-based; conditions: dose 20-60 nmol/L; procedure, shortened: as §4

IC50 (MGC-803 [9]): 35 nM
SMILES: COc1ccc(CN(C(=O)CSc2nc3ccccc3s2)c2cc(OC)c(OC)c(OC)c2)cc1O
Activity (MGC-803 [1]): Dose-dependent effect
Activity (SGC-7901 [2]): 19.1%
Activity (MGC-803 [3]): Active
Activity (SGC-7901 [4]): Active
Activity (MGC-803 [5]): Active
Activity (MGC-803 [6]): 4.4%
Activity (MGC-803 [7]): 43%
Activity (SGC-7901 [8]): Dose-dependent effect
IC50 (GES1): 249 nM
Activity (SGC-7901 [10]): Active
Activity (SGC-7901 [11]): Active
Activity (SGC-7901 [12]): Active
Activity (SGC-7901 [13]): 4.2%
Activity (SGC-7901 [14]): 6.8%
Activity (SGC-7901 [15]): Active
Activity (SGC-7901 [16]): Active
Activity (MGC-803 [17]): Active
Activity (SGC-7901 [18]): Active
Activity (MGC-803 [19]): Active
Activity (MGC-803 [20]): Active
Activity (SGC-7901 [21]): 47.3%
Activity (MGC-803 [22]): Active
Activity (SGC-7901 [23]): Active
Activity (SGC-7901 [24]): Active
Activity (MGC-803 [25]): Dose-dependent effect
Activity (MGC-803 [26]): Active
